The values below come from ChEMBL document CHEMBL1154310, “Stereoselective synthesis and antimicrobial activity of benzofuran-based (1E)-1-(piperidin-1-yl)-N2-arylamidrazones” (2009).

≈ marks a conversion by molar mass, not a printed value.

What all share (assay type): functional
The test system of test [1] is Candida albicans. Put plainly: Ratio of compound to grisofulvin activity against Candida albicans at 5 mg/ml after 24 to 48 hrs by agar diffusion technique. (A growth-free zone around the sample is the usual read-out of agar diffusion tests.)
Test [2] has as its system Pseudomonas aeruginosa. Put plainly: Ratio of compound to amoxicilline activity against Pseudomonas aeruginosa at 5 mg/ml after 24 to 48 hrs by agar diffusion technique.
For test [3], the system named is Syncephalastrum racemosum. Put plainly: Ratio of compound to grisofulvin activity against Syncephalastrum racemosum at 5 mg/ml after 24 to 48 hrs by agar diffusion technique.
Test [4] relates to Escherichia coli. Put plainly: Ratio of compound to amoxicilline activity against Escherichia coli at 5 mg/ml after 24 to 48 hrs by agar diffusion technique.
Test [5] concerns Staphylococcus aureus. Put plainly: Ratio of compound to amoxicilline activity against Staphylococcus aureus at 5 mg/ml after 24 to 48 hrs by agar diffusion technique.
Test [6] deals with Candida albicans. Put plainly: Antifungal activity against Candida albicans at 5 mg/ml after 24 to 48 hrs by agar diffusion technique. Conditions: read-out: IZ. In a few lines:
(§1)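 Clinical fungal or yeast isolates were seeded on malt extract agar (pH 5.4). 1 cm holes received 100 of test solution at 5 mg/ml in DMSO, with DMSO control holes and griseofulvin as the standard. Plates sat 1 h at 4 °C, then were incubated at 28 °C. Zone diameters were measured at 24–48 h.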

Test [7] relates to Aspergillus fumigatus. Put plainly: Ratio of compound to grisofulvin activity against Aspergillus fumigatus at 5 mg/ml after 24 to 48 hrs by agar diffusion technique.
The test system of test [8] is Geotrichum candidum. Put plainly: Ratio of compound to grisofulvin activity against Geotrichum candidum at 5 mg/ml after 24 to 48 hrs by agar diffusion technique.
Test [9] deals with Bacillus subtilis. Put plainly: Ratio of compound to amoxicilline activity against Bacillus subtilis at 5 mg/ml after 24 to 48 hrs by agar diffusion technique.
Test [10] deals with Syncephalastrum racemosum. Put plainly: Antifungal activity against Syncephalastrum racemosum at 5 mg/ml after 24 to 48 hrs by agar diffusion technique. The conditions noted are these: read-out: IZ. Put shortly:
as §1

Test [11] concerns Bacillus subtilis. Put plainly: Antibacterial activity against Bacillus subtilis at 5 mg/ml after 24 to 48 hrs by agar diffusion technique. The conditions noted are these: read-out: IZ. In a few lines: (§2)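 Hole-plate diffusion on nutrient agar (pH 6.2) seeded with clinical bacterial isolates. 1 cm wells were filled with 100 of a 5 mg/ml DMSO solution, with DMSO-only control wells and amoxicilline as the reference. Plates were held at 4 °C for 1 h, then incubated at 37 °C. Inhibition zone diameter was read after 24–48 h.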

In test [12] the test system is Geotrichum candidum. Put plainly: Antifungal activity against Geotrichum candidum at 5 mg/ml after 24 to 48 hrs by agar diffusion technique. The conditions noted are these: read-out: IZ. Put shortly: as §1
Test [13] relates to Escherichia coli. Put plainly: Antibacterial activity against Escherichia coli at 5 mg/ml after 24 to 48 hrs by agar diffusion technique. The conditions noted are these: read-out: IZ. Put shortly:
as §2

Test [14] has as its system Pseudomonas aeruginosa. Put plainly: Antibacterial activity against Pseudomonas aeruginosa at 5 mg/ml after 24 to 48 hrs by agar diffusion technique. Conditions: read-out: IZ. In a few lines:
as §2

Test [15] has as its system Aspergillus fumigatus. Put plainly: Antifungal activity against Aspergillus fumigatus at 5 mg/ml after 24 to 48 hrs by agar diffusion technique. Conditions: read-out: IZ. Put shortly:
as §1

For test [16], the system named is Staphylococcus aureus. Put plainly: Antibacterial activity against Staphylococcus aureus at 5 mg/ml after 24 to 48 hrs by agar diffusion technique. Conditions: read-out: IZ. Put shortly: as §2
For test [17], the system named is Staphylococcus aureus. Put plainly: Antibacterial activity against Staphylococcus aureus after 24 to 48 hrs by serial dilution technique. Put shortly: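 MIC by serial dilution: DMSO solutions started at a maximum of 500 and were diluted twofold in succession. Each dilution was inoculated with the test organism, and inhibition zones were measured by agar diffusion.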

With `CC(=N\NC(=O)c1oc2ccccc2c1C)/C(=N/Nc1ccc([N+](=O)[O-])cc1)NO`, the Ratio in test [1] is recorded as 0.9; in [2], 0; in [3], 1.05; in [4], 0; in test [5] it was 0; in test [7] it was 0. Besides, the Ratio in [8] and in test [9] was 0 in each case. The zone of inhibition at 5000 µg/mL in [6] was 9 mm; in test [10], 20 mm.
Consider `CC(=N\NC(=O)c1oc2ccccc2c1C)/C(Cl)=N/Nc1ccc(Br)cc1`, for which the Ratio is given as 1 in test [1]; 0 in test [2]; 0.26 in test [3]; 0 in test [4]; 0 in test [5]; 0 in test [7]. The figures for the Ratio in test [8] and in [9] were 0 and 0.38, respectively. The figures for the zone of inhibition at 5000 µg/mL in test [6], in test [11] and in [10] were 10 mm, 9 mm and 5 mm, respectively.
As for `CC(=N\NC(=O)c1oc2ccccc2c1C)/C(Cl)=N/Nc1ccc([N+](=O)[O-])cc1`, the Ratio in test [1] turned out to be 1.2; in test [2] it was 0.25; in test [3], 0; in test [4], 0.36; in test [5] it was 0.4; in test [7] it was 0.56. For the same molecule, the values for the Ratio in [8] and in test [9] were 0.5 and 0.25, respectively. Moreover, the zone of inhibition at 5000 µg/mL stood at 5 mm in test [12]; 12 mm in [6]; 6 mm in test [11]; 10 mm in test [13]; 5 mm in test [14]; 14 mm in test [15]. In addition, the zone of inhibition at 5000 µg/mL in test [16] was determined as 12 mm.
Regarding `CC(=N\NC(=O)c1oc2ccccc2c1C)/C(Cl)=N/Nc1ccccc1`, the Ratio is 0.6 in test [1]; 0 in [2]; 0 in test [3]; 0 in [4]; 0 in test [5]; 0 in [7]. Also, the Ratio in test [8] and in test [9] was 0 in each case. The zone of inhibition at 5000 µg/mL in test [6] amounted to 6 mm.
For the molecule `CC(=N\NC(=O)c1oc2ccccc2c1C)/C(Cl)=N/Nc1ccc(C)cc1`, the Ratio came out at 0.6 in test [1]; 0 in [2]; 0 in [3]; 0 in [4]; 0 in test [5]; 0 in [7]. In addition, the results for the Ratio in test [8] and in test [9] were 0 and 0.29, respectively. Also, the zone of inhibition at 5000 µg/mL in [6] was 6 mm; in test [11], 7 mm.
`COc1ccc(N/N=C(Cl)/C(C)=N/NC(=O)c2oc3ccccc3c2C)cc1`: the Ratio came to 1 in test [1]; 0 in [2]; 0 in [3]; 0 in [4]; 0 in [5]; 0 in test [7]. The Ratio in test [8] and in test [9] was 0 each time. Also, the zone of inhibition at 5000 µg/mL in test [6] amounted to 10 mm.
With `Cc1c(C(=O)N/N=C(/C=C/c2ccccc2)C(=N/Nc2ccc([N+](=O)[O-])cc2)\N2CCCCC2)oc2ccccc12`, the Ratio stood at 1.7 in test [1]; 0 in test [2]; 1.1 in test [3]; 0.29 in [4]; 0 in [5]; 0 in test [7]. Moreover, the Ratio in test [8] and in test [9] was 0 throughout. Also, the figures for the zone of inhibition at 5000 µg/mL in test [6], in test [13] and in test [10] were 17 mm, 8 mm and 21 mm, respectively.
With `Cc1c(C(=O)N/N=C/C=C/c2ccccc2)oc2ccccc12`, the Ratio is reported as 0.5 in test [1]; 0 in test [2]; 0 in test [3]; 0 in test [4]; 0 in [5]; 0 in [7]. The Ratio stood at 0 in test [8] and 0.33 in [9]. The zone of inhibition at 5000 µg/mL in test [6] worked out at 5 mm; in test [11] it was 8 mm.
Turning to `CC(=N\NC(=O)c1oc2ccccc2c1C)/C(=N/Nc1ccc([N+](=O)[O-])cc1)S(=O)(=O)c1ccccc1`, the Ratio in test [1] amounted to 1.5; in [2] it was 0; in test [3], 0; in test [4] it was 0.21; in test [5], 0.27; in [7], 0. Also, the values for the Ratio in test [8] and in test [9] were 0 and 0.42, respectively. Also, the zone of inhibition at 5000 µg/mL in test [6] was 15 mm; in [11] it was 10 mm; in [13], 6 mm; in [16], 8 mm.
In the case of `CC1(C)S[C@@H]2[C@H](NC(=O)[C@H](N)c3ccc(O)cc3)C(=O)N2[C@H]1C(=O)O` [AMOXICILLIN], the Ratio in test [1], in test [2], in test [3], in [4], in test [5] and in [7] was 1 in each case. The Ratio in test [8] and in test [9] was 1 in each case. In test [17], 50 µg/mL (≈ 137 µM) was the least that counted as inhibitory (MIC). The zone of inhibition at 5000 µg/mL in [12] is 10 mm; in test [6], 10 mm; in test [11], 24 mm; in [13] it was 28 mm; in test [14] it was 20 mm; in [15], 25 mm. In addition, the zone of inhibition at 5000 µg/mL in test [16] is 30 mm; in test [10], 19 mm.
Take `C/C=N/NC(=O)c1oc2ccccc2c1C`: the Ratio in test [1] worked out at 0.8; in [2], 0; in [3], 0; in test [4], 0.71; in test [5] it was 0.53; in test [7], 0. Also, the Ratio in [8] and in test [9] was 0 throughout. The figures for the zone of inhibition at 5000 µg/mL in test [6], in [13] and in [16] were 8 mm, 20 mm and 16 mm, respectively.
As to `CC(=N\NC(=O)c1oc2ccccc2c1C)/C(=N/Nc1ccccc1)N1CCCCC1`, the Ratio turned out to be 1.4 in test [1]; 0 in [2]; 0.84 in test [3]; 0.61 in [4]; 0.5 in [5]; 1.12 in test [7]. The Ratio in test [8] and in test [9] was 0 throughout. Also, the zone of inhibition at 5000 µg/mL turned out to be 14 mm in test [6]; 17 mm in [13]; 28 mm in test [15]; 15 mm in [16]; 16 mm in test [10].
Consider `Cc1c(C(=O)N/N=C(/C=C/c2ccccc2)C(=N/Nc2ccccc2)\N2CCCCC2)oc2ccccc12`, for which the Ratio in test [1] is 1.5; in [2], 0; in [3], 1; in [4] it was 0.5; in [5], 0.53; in [7], 0.84. The Ratio was determined as 0 in test [8] and 0.63 in test [9]. The zone of inhibition at 5000 µg/mL in [6] amounted to 15 mm; in test [11], 15 mm; in test [13] it was 14 mm; in test [15], 21 mm; in [16], 16 mm; in test [10], 19 mm.
With `Cc1c(C(=O)N/N=C(/C=C/c2ccc(Cl)cc2)C(=N/Nc2ccc(Br)cc2)\N2CCCCC2)oc2ccccc12`, the Ratio in [1] is reported as 1.4; in test [2], 0; in test [3] it was 1.05; in test [4], 0.36; in test [5] it was 0.33; in test [7], 0. The Ratio in test [8] was 0; in test [9], 0.67. Besides, the zone of inhibition at 5000 µg/mL in [6] turned out to be 14 mm; in test [11], 16 mm; in [13], 10 mm; in [16], 10 mm; in [10] it was 20 mm.
